An excerpt weighted towards active compounds, which were near 3.7% of everything screened.
hERG rescue: compounds protecting human hERG from proarrhythmic drug block; Q12809; CHO-hERG, FluxOR thallium flux, dofetilide IC70 present; activation (rescue from dofetilide block), less the hit threshold, % at 10 µM; 310,000 compounds, 0.51% hits;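 active = activation above the mean of controls blocked by dofetilide plus 5 SD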;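 note: thallium influx through hERG after potassium depolarization seen as dye fluorescence rise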
KCNQ1 block: inhibitors of human KCNQ1 potassium channel; P51787; CHO-K1 KCNQ1, FluxOR thallium flux fluorescence; hits give high values; 310,000 compounds, 1.3% hits; B-score at 10 µM;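 active = compounds whose thallium flux B-score, printed positive for inhibition, exceeds three library SD while starting fluorescence stays within three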;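 note: channel opened by potassium depolarization with thallium stimulus after 20 min compound exposure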
KCNK3 inh: human KCNK3 channel inhibition, primary screen | 340,000 compounds, 0.84% hits | O14649 | AID 602410 | CHO-KCNK3 thallium flux, FluxOR fluorescence; hits give low values | B-score at 10 µM;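 active = B-score under library mean minus 4 SD, starting fluorescence ratio at most library mean plus 5 SD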;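 note: more negative B-score means stronger inhibition of thallium flux through KCNK3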
Target sequence (O14649 whole entry, looked up): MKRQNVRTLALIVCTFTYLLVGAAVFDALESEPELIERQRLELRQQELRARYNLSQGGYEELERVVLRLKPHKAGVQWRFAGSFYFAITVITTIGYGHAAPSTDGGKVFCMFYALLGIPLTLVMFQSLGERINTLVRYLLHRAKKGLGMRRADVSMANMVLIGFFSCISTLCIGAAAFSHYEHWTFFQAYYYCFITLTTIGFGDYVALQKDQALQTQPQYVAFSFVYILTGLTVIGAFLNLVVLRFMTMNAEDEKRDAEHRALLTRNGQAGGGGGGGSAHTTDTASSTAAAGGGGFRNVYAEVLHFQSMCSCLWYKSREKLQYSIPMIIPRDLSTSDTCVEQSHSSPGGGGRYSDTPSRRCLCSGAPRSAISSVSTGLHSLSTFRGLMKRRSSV
KCNK9 inh: blocks the human KCNK9 two-pore domain potassium channel; B-score at 10 µM; 310,000 compounds, 1.2% hits; HEK293 KCNK9, FluxOR thallium flux fluorescence; hits give low values; Q9NPC2; AID 488922;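 active = ratio B-score over 3 SD below the library mean, with starting fluorescence within 5 SD of its mean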;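 note: negative B-score means less thallium flux so channel inhibition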
Kir21 inh: inhibitors of mouse Kir2.1 inward-rectifier potassium channel; B-score at 10 µM; HEK293-Kir2.1, FluxOR thallium flux fluorescence; hits give low values; P35561; 310,000 compounds, 0.85% hits;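 active = fluorescence ratio B-score at or below minus 3 SD of library scores, with starting-brightness B-score within 2 SD, cut at about -4.2 in these data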;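 note: channel flux triggered by added potassium and thallium sulfate stimulus; B-score of peak minus minimum fluorescence over baseline after thallium stimulus; more negative B-score means stronger Kir2.1 block with less thallium influx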
KCNQ1 pot: human KCNQ1 channel potentiation or activation; P51787; 310,000 compounds, 0.35% hits; CHO-K1 KCNQ1, thallium flux FluxOR fluorescence; hits give high values; B-score at 10 µM; AID 2648;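 active = fluorescence ratio B-score, a plate-corrected score, at least three library SD, with initial intensity B-score within 5 SD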
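Material: CHO-K1 cells stably expressing KCNQ1. Medium: assay buffer for compound exposure, DMSO matched across wells. Reagent: K+/Tl+ depolarizing stimulus. Compound dosing: single-concentration screen. Times: 37 °C overnight plating, 90-min dark dye load, 20-min compound pretreatment. Technique: FluxOR Tl+ flux fluorescence.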
KCNK9 inh conf: human KCNK9 inhibitor confirmation; AID 492992; shares compounds with KCNK9 inh; inhibition, % at 10 µM; 4,900 compounds, 43% hits; HEK293 KCNK9 cells, FluxOR thallium flux fluorescence;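 active = thallium signal inhibited by more than 5 SD of the compound-free buffer control wells, on both duplicate plates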;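 note: 0% = assay buffer control wells without compound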
Kir2-1 spec: mouse Kir2.1 off-target activity of KCNK9 modulators | shares compounds with KCNK9 inh | Kir2.1 cells, FluxOR thallium flux fluorescence | inhibition, % at 10 µM | 4,900 compounds, 4% hits | AID 492993;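 active = thallium signal drop more than 5 SD beyond the mean of the no-compound control wells, seen in both duplicate plates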;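 note: signal is fluorescence rise after thallium addition divided by baseline fluorescence; plate controls were assay buffer only for no effect and full block by chlorpromazine control for full effect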
HEK293 Tl ctr: second counter-screen for KCNK9 modulators: effect in non-induced cells; 4,900 compounds, 40% hits; non-induced KCNK9-HEK293, FluxOR thallium flux; inhibition, % at 10 µM; shares compounds with KCNK9 inh;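 active = thallium signal drop beyond 5 SD of the untreated control mean, on both duplicate plates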;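 note: plate controls were buffer only IC0 wells for no effect and SID17386958 at its maximal inhibitory level for full effect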
* = called active by the depositor; i = inactive; . = no result given.

SMILES | hERG rescue | KCNQ1 block | KCNK3 inh | KCNK9 inh | Kir21 inh | KCNQ1 pot | KCNK9 inh conf | Kir2-1 spec | HEK293 Tl ctr
CCN(C[C@H]1N[C@@](Cc2ccccc2)(C(=O)OC)[C@H]2C(=O)N(C)C(=O)[C@@H]12)C(=O)Nc1ccc(C(F)(F)F)cc1 | . | . | i | . | . | . | . | . | .
Cc1cc(-c2ccccc2)c2c3c(c(-c4ccccc4)n2n1)c(=O)n(C)c(=O)n3C | -6 | i | i | -8.8* | -0.25 | i | i | i | 36%*
CN(C)c1ccc(/C=N/n2c(-c3ccccc3Br)n[nH]c2=S)cc1 | -3 | i | i | i | 0.45 | i | i | i | i
COc1ccc(OC)c(NC(=S)N(CCc2c(C)[nH]c3ccc(C)cc23)Cc2cccs2)c1 | -19 | i | i | -9.4* | 1.5 | i | 34%* | i | 30%*
COc1ccc(NC(=O)c2ccccc2-c2ccccc2C(=O)O)cc1 | -2 | i | i | i | 0.03 | i | . | . | .
CN(c1ccccc1)c1nc2ccsc2c(=O)s1 | -1 | i | i | i | -0.56 | i | i | i | i
CC1(C)NC(=O)N(CC(=O)N2CCN(c3ccc([N+](=O)[O-])cc3)CC2)C1=O | . | . | i | . | . | . | . | . | .
Cc1ccc(C(=O)Nc2ccccc2C(=O)NCc2ccco2)cc1S(=O)(=O)N1CCCCC1 | -30 | i | i | i | -0.55 | i | i | i | i
O=C(COC(=O)Cn1cnc2ccccc21)Nc1ccc(OC(F)F)cc1 | . | . | i | . | . | . | . | . | .
N#Cc1ccsc1NC(=O)CN(Cc1ccccc1)Cc1ccccc1 | -7 | 6* | i | -17* | -4.8* | i | 68%* | i | 59%*
Cc1ccc(NC(=O)c2oc3ccccc3c2NC(=O)C2CCCO2)cc1C (stereo not given) | -20 | i | i | i | 0.77 | i | i | i | i
Cc1ccccc1N=C(NOCc1ccc(Cl)cc1Cl)c1nonc1N | -11 | i | i | -16* | 1.5 | i | 82%* | i | 46%*
O=C(Cc1sc(Nc2ccccc2)nc1-c1ccccc1)NCc1ccccc1 | -6 | i | i | -9.2* | 0.01 | i | 62%* | i | 31%*
CCOc1c(CNCCCSc2nc(C)cc(C)n2)cccc1OC | -5 | i | i | i | -1.2 | i | . | . | .
COc1cc(C(C)=O)ccc1OCC(=O)NCCCn1nc(C)cc1C | . | . | i | . | . | . | . | . | .
CCCN(CC(=O)Nc1ccc(C)cc1Br)CC(=O)Nc1ccc(F)c(F)c1F | -8 | i | i | -9.9* | -0.46 | i | 64%* | i | 39%*
N#CC1=C2SCN(c3ccccc3)CN2C(=O)CC1c1c(Cl)cccc1Cl (stereo not given) | -17 | i | i | i | -0.24 | i | i | i | i
CC(C)c1nc(C(=O)N2CCc3c([nH]c4ccccc34)C2c2ccccn2)cs1 (stereo not given) | -4 | i | i | i | 1.7 | i | . | . | .
Cc1ccc(C2=Nc3ccccc3SC(c3cccc([N+](=O)[O-])c3)C2)cc1 (stereo not given) | -5 | i | -13* | -13* | 1.5 | i | 71%* | i | 40%*
CC1CCCN(C(=O)Cc2cn(Cc3cccc(Cl)c3)c3ccccc23)C1 (stereo not given) | -5 | i | i | -14* | -2 | i | 72%* | 46%* | 37%*
O=C(NC1CCCCC1)C(c1cccs1)N(C(=O)Cc1c[nH]c2ccccc12)c1ccc(F)cc1 (stereo not given) | -9 | i | i | i | 0.41 | i | . | . | .
COc1ccc(-c2cc(C(F)(F)F)nc(SCc3cccc(C(=O)O)c3)n2)cc1 | -16 | i | i | i | -2.2 | i | i | i | i
Cc1ccc(S(=O)(=O)N2CCN(C(=O)c3cc(-c4cccs4)nn3-c3ccccc3)CC2)cc1 | -11 | i | i | i | 1.3e-15 | i | . | . | .
OCC1(Cc2ccccc2C(F)(F)F)CCN(Cc2ccc3c(c2)CCO3)CC1 | -10 | i | i | i | -2.7 | i | i | i | i
Cc1nn(CC(=O)N2CCCCCC2)c(=O)c2cc3occc3n12 | -4 | i | i | i | -0.25 | i | . | . | .
SMILES | hERG rescue | KCNQ1 block | KCNK3 inh | KCNK9 inh | Kir21 inh | KCNQ1 pot | KCNK9 inh conf | Kir2-1 spec | HEK293 Tl ctr
CCOC(=O)C1(CCCc2ccccc2)CCN(C(=O)Cc2nonc2C)CC1 | -3 | i | i | i | 0.39 | i | i | i | i
Oc1ccc(Br)cc1CNc1cccc2cccnc12 | -11 | i | i | -13* | 0.02 | i | 52%* | i | 40%*
Cc1ccc(CSc2nnc(SCC(=O)N/N=C/C=C/c3ccccc3[N+](=O)[O-])s2)cc1 | -7 | i | i | -15* | -0.13 | i | 64%* | i | 30%*
COc1ccc2[nH]c(C)c(CCN(Cc3cccs3)C(=S)Nc3cccc(F)c3)c2c1 | -20 | i | -12* | -14* | 0.94 | i | 55%* | i | 31%*
COc1cc(C(=O)N/N=C/c2ccc(OC)c(CN3CCN(c4ccc(F)cc4)CC3)c2)ccc1O | -28 | i | i | i | -1.1 | i | i | i | i
Cc1sc2nc(C(C)C)nc(SCC(=O)N3CCN(C(=O)c4ccco4)CC3)c2c1C | -2 | i | i | i | -0.21 | i | . | . | .
Cc1ccc2c(c1)N(C(=O)CCC(=O)Nc1ccccc1Cl)CC(C)O2 (stereo not given) | -11 | i | i | i | -1.7 | i | i | i | i
N#CC1=C2SCN(c3ccccc3)CN2C(=O)CC1c1ccccc1Cl (stereo not given) | -7 | i | i | i | 0.65 | i | i | i | i
O=C(NC1CC2CCC(C1)N2Cc1nnnn1Cc1ccco1)NC12CC3CC(CC(C3)C1)C2 (stereo not given) | -17 | i | i | i | 0.55 | i | . | . | .
O=C(Cn1nc(Cc2ccncc2)c2ccccc2c1=O)Nc1cccnc1Cl | -7 | i | i | i | 0.61 | i | . | . | .
Cc1ccccc1-n1ncc2c1CC(C)(C)CC2NC(=O)CN1CCCC1=O (stereo not given) | -7 | i | i | i | -1 | i | . | . | .
Cc1cccc(CC(=O)OCn2nnc3ccccc3c2=O)c1 | -14 | i | i | i | 0.17 | i | i | i | i
COC(=O)C1C(=O)C2=C(CC1C)Nc1ccccc1NC2c1cccs1 (stereo not given) | -4 | i | i | i | -0.66 | i | . | . | .
COc1ccccc1N(C)S(=O)(=O)c1ccc(C)c(C(=O)NC(C)c2ccccn2)c1 (stereo not given) | . | . | i | . | . | . | . | . | .

Assay outcomes deposited in PubChem by Johns Hopkins Ion Channel Center.
